Measured values: ChEMBL document CHEMBL4411310, “Identification of a novel DGKα inhibitor for XLP-1 therapy by virtual screening” (Eur J Med Chem, 2019)
Calls of active or inactive are those of the source. The rule behind the calls is not given here.

How the values were obtained:
[1] = Solubility of the compound in DMSO; format: physicochemical
[2] = target: T1, Diacylglycerol kinase alpha (Homo sapiens, UniProt P23743); assay: Inhibition of OST-tagged DGKalpha (unknown origin) expressed in MDCK cell homogenates assessed as residual activity at 100 uM using DAG as substrate measured after 5 mins in presence of [gamma-32P]ATP by TLC analysis relative to control; format: cell-free
T1 sequence (P23743 whole entry): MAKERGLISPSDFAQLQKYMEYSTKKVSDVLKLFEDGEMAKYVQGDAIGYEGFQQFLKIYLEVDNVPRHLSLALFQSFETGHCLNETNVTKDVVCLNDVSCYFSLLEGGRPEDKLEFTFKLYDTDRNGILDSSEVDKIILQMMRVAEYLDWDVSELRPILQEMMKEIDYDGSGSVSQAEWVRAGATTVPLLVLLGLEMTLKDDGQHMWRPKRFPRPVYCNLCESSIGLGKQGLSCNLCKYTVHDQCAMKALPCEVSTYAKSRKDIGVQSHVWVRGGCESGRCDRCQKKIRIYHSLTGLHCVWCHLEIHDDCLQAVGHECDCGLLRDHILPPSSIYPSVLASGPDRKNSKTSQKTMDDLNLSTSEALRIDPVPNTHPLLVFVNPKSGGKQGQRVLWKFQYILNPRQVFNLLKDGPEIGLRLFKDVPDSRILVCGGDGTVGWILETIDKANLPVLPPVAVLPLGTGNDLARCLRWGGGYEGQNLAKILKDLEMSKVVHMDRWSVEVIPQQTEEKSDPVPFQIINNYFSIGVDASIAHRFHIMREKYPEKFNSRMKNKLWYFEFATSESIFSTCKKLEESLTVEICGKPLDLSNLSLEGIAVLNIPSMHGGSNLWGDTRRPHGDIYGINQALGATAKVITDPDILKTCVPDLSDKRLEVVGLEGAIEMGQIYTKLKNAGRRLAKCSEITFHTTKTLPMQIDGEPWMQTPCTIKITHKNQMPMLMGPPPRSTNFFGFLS

[3] = target: T1, Diacylglycerol kinase alpha; assay: Inhibition of OST-tagged DGKalpha (unknown origin) expressed in MDCK cell homogenates using DAG as substrate measured after 5 mins in presence of [gamma-32P]ATP by TLC analysis; format: cell-free
How it was run: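 Doxycycline-induced (1 μg/ml, 2 days) MDCK cells expressing OST-DGKα, homogenized in Hepes pH 8 buffer with EDTA, EGTA, vanadate and protease inhibitors. Initial velocity measured 5 min at 27 °C with saturating 1,2-dioleoyl-sn-glycerol and γ32P-ATP plus 25 μM unlabelled ATP and MgCl2. Stopped with HCl, lipids extracted, separated by TLC, radioactive phosphatidic acid quantified by imager. IC50 from 0.1–100 μM, ≥3 experiments, normalized fit.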

[4] = target: Diacylglycerol kinase zeta (Homo sapiens) (UniProt Q13574); assay: Inhibition of DGKzeta (unknown origin) expressed in human 293T cells at 100 uM using DAG as substrate measured after 5 mins in presence of [gamma-32P]ATP by TLC analysis
Sequence of Diacylglycerol kinase zeta (Homo sapiens) (Q13574 whole entry): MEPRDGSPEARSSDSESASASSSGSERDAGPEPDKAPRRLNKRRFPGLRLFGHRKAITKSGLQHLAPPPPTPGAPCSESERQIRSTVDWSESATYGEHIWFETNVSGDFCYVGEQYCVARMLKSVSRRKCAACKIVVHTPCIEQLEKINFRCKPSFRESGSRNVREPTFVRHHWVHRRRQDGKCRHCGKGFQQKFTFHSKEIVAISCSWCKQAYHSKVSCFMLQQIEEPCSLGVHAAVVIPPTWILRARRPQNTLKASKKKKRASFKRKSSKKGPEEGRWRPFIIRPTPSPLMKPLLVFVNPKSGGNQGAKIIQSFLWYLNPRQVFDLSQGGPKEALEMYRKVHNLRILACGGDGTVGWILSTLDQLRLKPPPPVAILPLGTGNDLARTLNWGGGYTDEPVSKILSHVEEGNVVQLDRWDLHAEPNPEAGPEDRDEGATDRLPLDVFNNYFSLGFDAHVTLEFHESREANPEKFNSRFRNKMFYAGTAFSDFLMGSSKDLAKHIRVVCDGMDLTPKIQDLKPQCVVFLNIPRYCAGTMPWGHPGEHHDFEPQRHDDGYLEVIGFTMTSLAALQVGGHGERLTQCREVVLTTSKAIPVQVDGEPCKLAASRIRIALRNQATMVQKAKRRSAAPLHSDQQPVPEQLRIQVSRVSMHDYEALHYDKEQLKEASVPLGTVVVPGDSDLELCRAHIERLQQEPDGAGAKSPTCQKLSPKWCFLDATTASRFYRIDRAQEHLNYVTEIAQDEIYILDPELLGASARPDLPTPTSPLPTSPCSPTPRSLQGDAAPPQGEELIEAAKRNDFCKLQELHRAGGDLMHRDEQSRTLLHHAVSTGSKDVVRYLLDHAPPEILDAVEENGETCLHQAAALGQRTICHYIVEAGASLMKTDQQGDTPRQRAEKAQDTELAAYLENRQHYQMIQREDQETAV
How it was run: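 293T cells transiently transfected with the DGKζ plasmid or empty vector; homogenates collected 48 h later. Compound at 100 μM. Reaction run 5 min at 27 °C with saturating 1,2-dioleoyl-sn-glycerol, γ32P-ATP plus 25 μM unlabelled ATP, and MgCl2, at pH 8. Stopped with HCl, lipids extracted and separated by TLC, read by phosphorimaging. At least three experiments in triplicate.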

[5] = test system: Serotonin (5-HT) receptor; assay: Antagonist activity at serotonin receptor in human PBMC assessed as inhibition of PMA-stimulated superoxide anion generation at 10 uM preincubated for 1 hr followed by PMA-stimulation and measured after 30 mins by spectrophotometric method; details: 0.5 h
[6] = test system: Jurkat; assay: Cytotoxicity against human Jurkat cells assessed as reduction in cell viability at 1 uM after 24 hrs by trypan blue exclusion assay; format: cell-based
How it was run: (§1)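 SAP-shRNA or control-shRNA Jurkat cells, 0.5 × 10^5 cells/well in triplicate, in wells left uncoated or precoated for 24 h at 4 °C with anti-CD3 OKT3 (50 μg/ml) or PHA-P (50 μg/ml). Inhibitor at 1 μM or DMSO control for 24 h. Live cells counted by trypan blue exclusion; % cell loss versus untreated controls. At least three experiments.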

[7] = target: T1, Diacylglycerol kinase alpha; assay: Inhibition of DGKalpha in OKT3-induced human Jurkat cells harboring SAP ShRNA assessed as restoration of restimulation-induced cell death at 1 uM measured after 24 hrs by trypan blue exclusion method; format: cell-based; how it was run: as §1
[8] = target: T1, Diacylglycerol kinase alpha; assay: Inhibition of DGKalpha in PHA-induced human Jurkat cells harboring SAP ShRNA assessed as restoration of restimulation-induced cell death at 1 uM measured after 24 hrs by trypan blue exclusion method; format: cell-based; how it was run: as §1
[9] = target: T-cell receptor (Homo sapiens) (UniProt P04437+P01848+P04435+P03979); assay: Effect on TCR signaling in OKT3-induced human T-cells harboring SiRNA assessed as restoration of restimulation-induced cell death at 1 to 10 uM preincubated for 30 mins followed by OKT3 stimulation and measured 24 hrs post dose by propidium iodide staining based flow cytometry
How it was run: (§2)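 PBL from healthy donors, activated with anti-CD3/CD28 and then kept in IL-2. siRNA (SAP or control, 200 pmol) delivered by nucleofection, then 4 days in IL-2. 10^5 cells/well in triplicate; inhibitor (1, 5, 10 μM) added 30 min before OKT3 restimulation (1–500 ng/ml) for 24 h. PI staining, fixed 30 s flow acquisition; % cell loss.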

[10] = test system: T-cell; assay: Cytotoxicity against human T cells assessed as cell death at 1 to 10 uM measured after 24 hrs propidium iodide staining based flow cytometry; how it was run: as §2
[11] = target: T1, Diacylglycerol kinase alpha; assay: Inhibition of DGKalpha in OKT3-induced human T cells harboring SAP SiRNA assessed as restoration of restimulation-induced cell death at 1 to 10 uM preincubated for 30 mins followed by OKT3 stimulation and measured 24 hrs post dose by propidium iodide staining based flow cytometry; how it was run: as §2
[12] = target: T1, Diacylglycerol kinase alpha; assay: Inhibition of DGKalpha in OKT3-induced human T cells harboring SAP siRNA assessed as restoration of TCR-induced NR4A1 upregulation at 10 uM after 4 hrs by RT-PCR analysis; format: cell-based
How it was run: (§3)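 Activated PBL transfected with SAP or control siRNA, 4 days in culture. Restimulated with OKT3 (10 μg/ml), with or without inhibitor at 10 μM. After 4 h, NR4A1 and NR4A3 measured by TaqMan qPCR normalised to GUSB. At least four independent experiments.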

[13] = target: T1, Diacylglycerol kinase alpha; assay: Inhibition of DGKalpha in OKT3-induced human T cells harboring SAP siRNA assessed as restoration of TCR-induced NR4A3 upregulation at 10 uM after 4 hrs by RT-PCR analysis; format: cell-based; how it was run: as §3
[14] = target: T1, Diacylglycerol kinase alpha; assay: Inhibition of DGKalpha expressed in 293T cell homogenates at 100 uM using DAG as substrate measured after 5 mins in presence of [gamma-32P]ATP by TLC analysis relative to control
[15] = target: T1, Diacylglycerol kinase alpha; assay: Inhibition of DGKalpha in OKT3-induced human T cells harboring SAP SiRNA assessed as restoration of restimulation-induced cell death at >=5 uM preincubated for 30 mins followed by OKT3 stimulation and measured 24 hrs post dose by propidium iodide staining based flow cytometry; how it was run: as §2
[16] = target: Diacylglycerol kinase alpha (Sus scrofa, UniProt P20192); assay: Inhibition of pig FLAG3-tagged DGKalpha expressed in African green monkey COS7 cells using 1,2-dioleoyl-sn-glycerol as substrate measured after 30 mins by ADP-Glo luminescence assay
Sequence of Diacylglycerol kinase alpha (Sus scrofa, UniProt P20192) (P20192 whole entry): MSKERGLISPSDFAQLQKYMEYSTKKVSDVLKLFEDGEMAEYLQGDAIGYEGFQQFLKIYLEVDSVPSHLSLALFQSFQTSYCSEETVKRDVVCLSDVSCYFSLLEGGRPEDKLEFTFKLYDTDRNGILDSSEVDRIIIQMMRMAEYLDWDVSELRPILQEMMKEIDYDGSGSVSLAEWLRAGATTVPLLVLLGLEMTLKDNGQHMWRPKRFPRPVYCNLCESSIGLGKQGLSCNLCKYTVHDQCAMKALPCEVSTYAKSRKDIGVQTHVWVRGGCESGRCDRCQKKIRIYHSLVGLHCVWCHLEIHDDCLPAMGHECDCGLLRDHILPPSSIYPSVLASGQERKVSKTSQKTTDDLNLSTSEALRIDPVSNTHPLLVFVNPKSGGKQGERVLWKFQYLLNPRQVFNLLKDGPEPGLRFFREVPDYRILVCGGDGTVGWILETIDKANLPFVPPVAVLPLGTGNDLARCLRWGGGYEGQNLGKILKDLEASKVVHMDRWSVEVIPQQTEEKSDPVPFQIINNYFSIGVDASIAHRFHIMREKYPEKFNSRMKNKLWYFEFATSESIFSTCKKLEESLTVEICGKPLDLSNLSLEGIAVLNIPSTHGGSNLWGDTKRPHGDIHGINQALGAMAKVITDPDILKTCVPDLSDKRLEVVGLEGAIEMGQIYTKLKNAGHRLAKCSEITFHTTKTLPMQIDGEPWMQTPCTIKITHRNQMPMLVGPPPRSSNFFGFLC

[17] = target: T2, 5-hydroxytryptamine receptor 2C (Homo sapiens, UniProt P28335); assay: Binding affinity to 5HT2C receptor (unknown origin)
T2 sequence (P28335 whole entry): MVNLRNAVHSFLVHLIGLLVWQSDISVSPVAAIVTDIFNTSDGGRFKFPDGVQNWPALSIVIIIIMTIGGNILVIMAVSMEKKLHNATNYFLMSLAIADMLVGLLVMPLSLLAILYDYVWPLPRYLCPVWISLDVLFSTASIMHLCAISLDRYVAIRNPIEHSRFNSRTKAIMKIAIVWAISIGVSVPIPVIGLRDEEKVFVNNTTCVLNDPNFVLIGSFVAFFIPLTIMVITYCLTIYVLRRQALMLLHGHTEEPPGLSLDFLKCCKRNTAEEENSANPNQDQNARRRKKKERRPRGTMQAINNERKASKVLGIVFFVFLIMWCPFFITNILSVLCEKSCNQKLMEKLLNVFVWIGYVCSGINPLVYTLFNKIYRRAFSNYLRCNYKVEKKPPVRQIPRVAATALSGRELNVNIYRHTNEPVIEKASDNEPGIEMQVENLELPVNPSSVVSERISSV

[18] = target: T1, Diacylglycerol kinase alpha; assay: Inhibition of DGKalpha in human erythrocytes using OAG as substrate preincubated for 1 min followed by OAG addition and measured after 8 mins in presence of [gamma-32P]ATP; format: cell-based
[19] = target: Diacylglycerol kinase alpha (Rattus norvegicus, UniProt P51556); assay: Inhibition of rat FLAG-tagged DGKalpha expressed in HEK293T cells using DAG as substrate measured after 15 mins in presence of [gamma-32P]ATP by scintillation counting method
Sequence of Diacylglycerol kinase alpha (Rattus norvegicus, UniProt P51556) (P51556 whole entry): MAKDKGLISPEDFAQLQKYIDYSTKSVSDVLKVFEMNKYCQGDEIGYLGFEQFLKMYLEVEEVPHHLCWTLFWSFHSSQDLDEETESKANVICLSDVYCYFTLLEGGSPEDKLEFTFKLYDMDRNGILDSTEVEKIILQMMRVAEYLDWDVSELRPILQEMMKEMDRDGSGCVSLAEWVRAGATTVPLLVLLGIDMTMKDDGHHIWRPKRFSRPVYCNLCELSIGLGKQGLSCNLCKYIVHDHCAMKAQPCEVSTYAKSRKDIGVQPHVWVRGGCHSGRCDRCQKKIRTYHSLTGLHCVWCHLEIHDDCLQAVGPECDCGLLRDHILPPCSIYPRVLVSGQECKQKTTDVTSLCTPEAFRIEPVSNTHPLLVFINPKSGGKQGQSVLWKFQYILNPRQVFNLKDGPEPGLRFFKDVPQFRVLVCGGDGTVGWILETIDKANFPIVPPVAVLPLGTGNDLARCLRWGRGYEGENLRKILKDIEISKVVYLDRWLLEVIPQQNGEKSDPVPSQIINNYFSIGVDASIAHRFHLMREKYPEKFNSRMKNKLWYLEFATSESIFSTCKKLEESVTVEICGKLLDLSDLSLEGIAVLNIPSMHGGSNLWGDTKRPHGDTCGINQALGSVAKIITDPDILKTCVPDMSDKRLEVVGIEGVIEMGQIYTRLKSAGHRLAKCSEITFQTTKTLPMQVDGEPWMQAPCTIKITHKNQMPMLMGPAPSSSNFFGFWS

With `Cc1nc2n(c(=O)c1CCN1CCC(c3noc4cc(F)ccc34)CC1)CCCC2` [RISPERIDONE] the solubility [1] was “Insoluble”.
In the case of `Cc1ccc2c(C(=O)CN3CCN(C(=O)c4ccco4)CC3)c(C)[nH]c2c1`, the Activity [2] is reported as 4%, the IC50 [3] is reported as 4.28 to 4.3 µM and the inhibition [4] is reported as “inactive”. The “inhibition (INH)” value [5] was “Not Active”, the Activity [6] was “Non-Toxic” and the inhibition [7] was “Active”. For the same compound, the inhibition [8] was “Active”, the Activity [9] was “inactive” and the Activity [10] was “Non-Toxic”. For the same compound, the inhibition [11] was “Active”, the inhibition [12] was “Active” and the inhibition [13] was “Active”. The inhibition [14] was 93%.
With `O=C(CN1CCC(n2nnc3ccccc32)CC1)N(C1CCCCC1)C1CCCCC1` the solubility [1] was “Insoluble”.
`O=c1c2ccccc2[nH]c(=S)n1CCN1CCN(Cc2ccccc2)CC1` showed an Activity [2] of 49%.
In the case of `O=C1/C(=C\C=C\c2ccco2)SC(=S)N1NS(=O)(=O)c1ccccc1`, the “inhibition (INH)” value [5] is reported as “Not Active”, the Activity [6] is reported as “Toxic” and the inhibition [7] is reported as “Active”. For the same compound, the inhibition [8] was “Active”, the Activity [9] was “Active” and the inhibition [15] was “Active”. For the same compound, the IC50 [16] was 0.6 µM.
`COc1ccccc1CCN1CCC(CN(C)C(=O)C2=CCCCC2)CC1` showed an Activity [2] of 57%.
For `O=c1c2ccccc2[nH]c(=S)n1CCCN1CCN(c2cccc(Cl)c2)CC1`, the Activity [2] was 39%.
In the case of `Cc1nc2sccn2c(=O)c1CCN1CCC(=C(c2ccc(F)cc2)c2ccc(F)cc2)CC1` [RITANSERIN], the Activity [2] is reported as 17%, the IC50 [3] is reported as 16.7 µM and the “inhibition (INH)” value [5] is reported as “Active”. For the same compound, the Activity [6] was “Non-Toxic”, the inhibition [7] was “Active” and the inhibition [8] was “Active”. For the same compound, the Activity [9] was “inactive”, the Activity [10] was “Non-Toxic” and the inhibition [11] was “Active”. For the same compound, the inhibition [12] was “Active” and the Ki [17] was 0.00071 µM.
In the case of `O=C(c1ccc(F)cc1)C1CCN(CCn2c(=O)[nH]c3ccccc3c2=O)CC1` [KETANSERIN], the “inhibition (INH)” value [5] is reported as “Active”, the Activity [6] is reported as “Non-Toxic” and the inhibition [7] is reported as “Active”. The inhibition [8] was “Active”, the Activity [9] was “inactive” and the Activity [10] was “Non-Toxic”. The inhibition [11] was “inactive”.
In the case of `CCCCCCCC(=O)OCCOC(=O)CCCCCCC` [ETHYLENE GLYCOL DIOCTANOATE], the Ki [18] is reported as 58 µM.
For `Cc1nc2sccn2c(=O)c1CCN1CCC(=C(c2ccccc2)c2ccc(F)cc2)CC1`, the Activity [2] was 27%, the IC50 [3] was 19.7 to 19.8 µM and the inhibition [4] was “inactive”. For the same compound, the IC50 [16] was 25 µM, the IC50 [18] was 3.8 µM and the IC50 [19] was 20 µM. It also gave an inhibition [14] of 68%.
For `C/C=C(\C)[C@@H](OC(C)=O)[C@@H](C)C1=CC(=O)C2=C(O[C@]3(C)CC[C@H]4O[C@@H](C(C)(C)O)CC[C@]4(C)[C@H]3[C@@H]2O)C1=O` [STEMPHONE], the Ki [18] was 3.32 µM.
With `O=C1C(=O)N(C2CCCC2)C(=O)N1CN1CCC(Cc2ccccc2)CC1` the Activity [2] was 50%.
Compound `COc1ccccc1N1CCN(CCCNc2cc(=O)n(C)c(=O)n2C)CC1` has an Activity [2] of 75%.
`O=C(NCC(=O)N1CCN(C(c2ccccc2)c2ccccc2)CC1)c1ccco1` gave an Activity [2] of 68%.
`O=C(CN1CCN(Cc2ccccc2)CC1)c1c[nH]c2ccccc12` gave an Activity [2] of 72%.
With `O=C(Cn1cnc2sccc2c1=O)N1CCN(C(c2ccccc2)c2ccccc2)CC1` the Activity [2] was 75%.
In the case of `O=C(CCCN1CCC(O)(c2ccc(Cl)cc2)CC1)c1ccc(F)cc1`, the Activity [2] is reported as 62%.
For `O=C(Cc1cn2ccsc2n1)N1CCN(C(c2ccccc2)c2ccccc2)CC1`, the Activity [2] was 64%.
In the case of `CC[C@H](C)[C@@H](OC(C)=O)[C@@H](C)C1=CC(=O)C2=C(O[C@]3(C)CC[C@H]4O[C@@H](C(C)(C)O)CC[C@]4(C)[C@H]3[C@@H]2O)C1=O` [COCHLIOQUINONE A], the Ki [18] is reported as 2.26 µM.
With `O=c1c2ccccc2[nH]c(=S)n1CCN1CCC(=C(c2ccc(F)cc2)c2ccc(F)cc2)CC1` [DIACYLGLYCEROL KINASE INHIBITOR II] the Activity [2] was 28%, the IC50 [3] was 10.6 µM and the inhibition [4] was “inactive”. It also gave an IC50 [16] of 18 µM and an inhibition [14] of 81%.
For `O=C1CC2(CCCC2)C(=O)N1CN1CCN(C(c2ccccc2)c2ccccc2)CC1`, the Activity [2] was 68%.
With `COc1ccccc1OCCCN1CCN(C(=O)c2ccc(=O)[nH]n2)CC1` the Activity [2] was 67%.
